The text below walks through data of ChEMBL document CHEMBL4354861, “Re-Evaluating the Mechanism of Action of α,β-Unsaturated Carbonyl DUB Inhibitors b-AP15 and VLX1570: A Paradigmatic Example of Unspecific Protein Cross-linking with Michael Acceptor Motif-Containing Drugs” (J Med Chem, 2020).

SMILES strings stand for the structures. The source made the active and inactive calls. No cut-off for these calls is given here.

The target of experiment [1] is Ubiquitin carboxyl-terminal hydrolase 7 (Homo sapiens) (UniProt Q93009). Nature of the experiment: Inhibition of N-terminal His6-tagged full length recombinant human USP7 assessed as reduction in cleavage of luminescent substrate Ub-AML at 100 uM. The method in brief:
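Purified recombinant DUBs assayed with Ub-AML as luminescent substrate, using the Glo reagent protocol and read on a microplate luminometer.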

Experiment [2] addresses Ubiquitin carboxyl-terminal hydrolase 14 (Homo sapiens) (UniProt P54578). Nature of the experiment: Inhibition of USP14 in intact human HeLa cells assessed as induction of formation of high molecular weight complexes with USP14 at 10 uM in presence of dithiothreitol incubated for 2 hrs by immunoblot analysis. It is filed as cell-based. The method in brief: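 Intact HeLa cells (DMEM, 10% FBS, about 80% confluent) treated 2 h with vehicle or 10 μM compound, with or without 10 mM DTT or 10 mM GSH. Cells washed in cold PBS and lysed in RIPA with protease and phosphatase inhibitors. High-MW species detected by SDS-PAGE immunoblot; shorter exposures served as loading control.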
On the technique in general: In western blotting, separated proteins are transferred to a membrane and probed.

A further experiment concerns HeLa. The experiment can be described thus: Inhibition of deubiquitinase in human HeLa cell extracts assessed as induction of accumulation of high molecular weight ubiquitylated proteins at 10 uM incubated for 2 hrs in presence of DTT by immunoblot analysis. It is filed as cell-free.

Chain of Ubiquitin carboxyl-terminal hydrolase 14 (Homo sapiens) (P54578 whole entry): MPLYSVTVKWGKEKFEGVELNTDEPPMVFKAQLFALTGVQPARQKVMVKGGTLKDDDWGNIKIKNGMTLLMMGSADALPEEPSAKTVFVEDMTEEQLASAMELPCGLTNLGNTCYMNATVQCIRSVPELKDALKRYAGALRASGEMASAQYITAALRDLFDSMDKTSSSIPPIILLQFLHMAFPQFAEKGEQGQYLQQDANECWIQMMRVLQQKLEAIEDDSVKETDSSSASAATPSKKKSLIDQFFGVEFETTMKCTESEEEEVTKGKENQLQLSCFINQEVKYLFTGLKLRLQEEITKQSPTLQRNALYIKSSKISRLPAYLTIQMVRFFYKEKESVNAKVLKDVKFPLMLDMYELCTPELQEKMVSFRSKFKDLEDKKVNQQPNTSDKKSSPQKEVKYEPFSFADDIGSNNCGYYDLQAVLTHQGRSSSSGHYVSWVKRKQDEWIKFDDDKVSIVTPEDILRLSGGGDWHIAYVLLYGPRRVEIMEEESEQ
Chain of Ubiquitin carboxyl-terminal hydrolase 7 (Homo sapiens) (Q93009 whole entry, looked up): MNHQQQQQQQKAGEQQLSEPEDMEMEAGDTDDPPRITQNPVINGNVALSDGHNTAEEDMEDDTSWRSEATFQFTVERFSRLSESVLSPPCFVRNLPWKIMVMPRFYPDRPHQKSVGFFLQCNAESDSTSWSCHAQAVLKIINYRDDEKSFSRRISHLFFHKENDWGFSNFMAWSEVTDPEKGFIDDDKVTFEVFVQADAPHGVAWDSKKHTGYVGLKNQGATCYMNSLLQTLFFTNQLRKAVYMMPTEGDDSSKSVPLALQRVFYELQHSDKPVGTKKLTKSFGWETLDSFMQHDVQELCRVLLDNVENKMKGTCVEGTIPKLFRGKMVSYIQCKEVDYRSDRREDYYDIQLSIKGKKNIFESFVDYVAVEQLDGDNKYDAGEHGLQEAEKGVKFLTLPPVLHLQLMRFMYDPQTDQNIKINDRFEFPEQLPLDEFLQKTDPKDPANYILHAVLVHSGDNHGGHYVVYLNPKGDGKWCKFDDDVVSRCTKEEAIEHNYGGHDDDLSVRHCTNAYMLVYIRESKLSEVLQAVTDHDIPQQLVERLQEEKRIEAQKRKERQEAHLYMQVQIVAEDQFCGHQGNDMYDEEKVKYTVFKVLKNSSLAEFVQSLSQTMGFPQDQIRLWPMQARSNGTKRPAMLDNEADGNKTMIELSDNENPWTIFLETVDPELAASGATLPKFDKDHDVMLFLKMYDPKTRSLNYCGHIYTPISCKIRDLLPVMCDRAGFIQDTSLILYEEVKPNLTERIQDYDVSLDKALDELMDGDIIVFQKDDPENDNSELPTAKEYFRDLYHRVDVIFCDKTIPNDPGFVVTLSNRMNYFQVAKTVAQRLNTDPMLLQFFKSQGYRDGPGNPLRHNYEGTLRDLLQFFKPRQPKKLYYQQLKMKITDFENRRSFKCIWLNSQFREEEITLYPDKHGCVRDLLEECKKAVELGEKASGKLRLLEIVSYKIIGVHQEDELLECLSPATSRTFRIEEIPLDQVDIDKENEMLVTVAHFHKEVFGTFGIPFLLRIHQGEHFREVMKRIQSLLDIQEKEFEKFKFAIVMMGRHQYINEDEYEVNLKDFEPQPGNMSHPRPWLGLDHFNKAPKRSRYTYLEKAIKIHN

With `C=CC(=O)N1C/C(=C\c2ccc([N+](=O)[O-])cc2)C(=O)/C(=C/c2ccc([N+](=O)[O-])cc2)C1`, the inhibition entry in experiment [1] is “Active”. Besides, the inhibition result (in experiment [2]; in the experiment with HeLa) was “inactive” in each case.
